Source: ChEMBL document CHEMBL4312003, “Optimization of biaryloxazolidinone as promising antibacterial agents against antibiotic-susceptible and antibiotic-resistant gram-positive bacteria” (Eur J Med Chem, 2020)
In brackets after ≈: the same amount, converted by molar mass.

Key:
Staphylococcus aureus [1] = test: Antibacterial activity against Staphylococcus aureus ATCC 29213 assessed as complete reduction in bacterial cell growth by CLSI protocol based broth liquid microdilution method; assay type: functional
Method in brief: (§1)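 Broth liquid microdilution per CLSI guidelines; isolates identified on an automated MicroScan system before testing. MIC taken as lowest concentration giving total inhibition of bacterial growth, reported in μg/mL. S. aureus ATCC29213 run as the control strain.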

Staphylococcus aureus [2] = test: Antibacterial activity against methicillin-resistant Staphylococcus aureus assessed as complete reduction in bacterial cell growth by CLSI protocol based broth liquid microdilution method; assay type: functional; method in brief: as §1
Staphylococcus aureus [3] = test: Antibacterial activity against methicillin-sensitive Staphylococcus aureus assessed as complete reduction in bacterial cell growth by CLSI protocol based broth liquid microdilution method; assay type: functional; method in brief: as §1
Enterococcus faecalis [4] = test: Antibacterial activity against linezolid-resistant Enterococcus faecalis assessed as complete reduction in bacterial cell growth by CLSI protocol based broth liquid microdilution method; assay type: functional; method in brief: as §1
Enterococcus faecium [5] = test: Antibacterial activity against vancomycin-resistant Enterococcus faecium assessed as complete reduction in bacterial cell growth by CLSI protocol based broth liquid microdilution method; assay type: functional; method in brief: as §1
Staphylococcus aureus [6] = test: Antibacterial activity against clinical isolates of methicillin-sensitive Staphylococcus aureus assessed as reduction in bacterial cell growth by CLSI protocol based broth microdilution method; assay type: functional; method in brief: as §1
Enterococcus faecalis [7] = test: Antibacterial activity against clinical isolates of linezolid-resistant Enterococcus faecalis assessed as complete reduction in bacterial cell growth by CLSI protocol based broth liquid microdilution method; assay type: functional; method in brief: as §1
Enterococcus faecium [8] = test: Antibacterial activity against clinical isolates of vancomycin-resistant Enterococcus faecium assessed as complete reduction in bacterial cell growth by CLSI protocol based broth liquid microdilution method; assay type: functional; method in brief: as §1
[9] = Stability in simulated gastric acid assessed as compound remaining at pH 1.2 incubated for 0.5 hrs; assay type: ADME; conditions: read-out: Stability
[10] = Stability in simulated gastric acid assessed as compound remaining at pH 1.2 incubated for 1 hr; assay type: ADME; conditions: read-out: Stability
[11] = Stability in simulated gastric acid assessed as compound remaining at pH 1.2 incubated for 1.5 hrs; assay type: ADME; conditions: read-out: Stability
[12] = Stability in simulated gastric acid assessed as compound remaining at pH 1.2 incubated for 2 hrs; assay type: ADME; conditions: read-out: Stability
[13] = Solubility of compound in water by UV spectrophotometric analysis; assay type: physicochemical
HepG2 = test: Cytotoxicity against human HepG2 cells assessed as reduction in cell viability incubated for 48 hrs by MTT assay; assay type: cell-based; conditions: HepG2, 48 h
Method in brief: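 HepG2 cells were grown in RPMI1640 with 10% FBS and plated at about 4×10^4 cells/well in MEM. After 24 h at 37 °C in 5% CO2, compounds were added at the indicated final concentrations for 48 h. MTT was added (0.5 mg/mL final) for 4 h at 37 °C and the formazan dissolved in DMSO. Absorbance was read at 492 nm (630 nm reference). Each compound was tested three times; IC50 given as mean ± SD.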

[14] = Stability in human liver microsomes assessed as half life at 1.5 uM preincubated for 5 mins with NADPH and measured after 45 mins by LC/MS analysis; assay type: ADME, Microsome; conditions: liver microsomes
Method in brief: (§2)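 Compound solution at 1.5 µM with 0.75 mg/mL microsomes (before NADPH addition) was preincubated 5 min at 37 °C. Reactions were started with NADPH (6 mM stock). Samples were quenched with acetonitrile containing internal standard at 0, 5, 15, 30 and 45 min, then centrifuged, and the supernatant was diluted with water for LC/MS. Runs were in duplicate. T1/2 = ln2/k from the log-linear slope, and CLint was derived from T1/2.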

[15] = Stability in human liver microsomes assessed as intrinsic clearance at 1.5 uM preincubated for 5 mins with NADPH and measured after 45 mins by LC/MS analysis; assay type: ADME, Microsome; conditions: read-out: CLH; method in brief: as §2
[16] = Stability in human liver microsomes assessed as compound remaining at 1.5 uM preincubated for 5 mins with NADPH and measured after 45 mins by LC/MS analysis; assay type: ADME, Microsome; conditions: liver microsomes, read-out: Stability; method in brief: as §2
MAO-A = target: T1, MAO-A (Homo sapiens, UniProt P21397); test: Inhibition of recombinant human MAO-A (active motif 31502) at 30 uM using luciferin as substrate incubated for 15 mins followed by substrate addition and measured after 60 mins by luminescence based method relative to control; conditions: probe luciferin
T1 sequence (P21397 whole entry): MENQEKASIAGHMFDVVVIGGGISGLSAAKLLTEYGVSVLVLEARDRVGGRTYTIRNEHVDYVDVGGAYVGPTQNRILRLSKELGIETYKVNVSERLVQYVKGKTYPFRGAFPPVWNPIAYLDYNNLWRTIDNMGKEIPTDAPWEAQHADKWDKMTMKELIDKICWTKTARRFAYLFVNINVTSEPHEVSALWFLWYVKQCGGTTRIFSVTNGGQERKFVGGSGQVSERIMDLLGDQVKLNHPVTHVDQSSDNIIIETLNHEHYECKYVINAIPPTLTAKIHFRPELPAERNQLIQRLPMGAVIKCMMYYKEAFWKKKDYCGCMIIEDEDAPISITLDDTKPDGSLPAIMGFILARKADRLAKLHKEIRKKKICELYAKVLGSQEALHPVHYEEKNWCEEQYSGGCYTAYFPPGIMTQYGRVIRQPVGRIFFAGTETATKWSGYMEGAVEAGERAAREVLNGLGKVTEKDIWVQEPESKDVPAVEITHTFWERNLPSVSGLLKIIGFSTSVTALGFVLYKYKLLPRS
Method in brief: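 Recombinant human MAO-A was measured with the MAO-Glo kit, modified. Compounds were in DMSO (1% DMSO final) and preincubated with enzyme 15 min at room temperature. Luciferin-derivative substrate was then added and the reaction run 60 min at room temperature. Luciferase detection reagent was added for 20 min and luminescence read. Buffer without enzyme served as the 100% inhibition control; DMSO alone as the no-inhibition control. Percent inhibition = (Max − signal)/(Max − Min)×100.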

Staphylococcus aureus [17] = test: Potency index, ratio of rade-zolid MIC to compound MIC for antibacterial activity against Staphylococcus aureus ATCC 29213 by CLSI protocol based broth liquid microdilution method; assay type: functional
Staphylococcus aureus [18] = test: Potency index, ratio of rade-zolid MIC to compound MIC for antibacterial activity against methicillin-sensitive Staphylococcus aureus by CLSI protocol based broth liquid microdilution method; assay type: functional
Enterococcus faecalis [19] = test: Potency index, ratio of rade-zolid MIC to compound MIC for antibacterial activity against linezolid-resistant Enterococcus faecalis by CLSI protocol based broth liquid microdilution method; assay type: functional
Enterococcus faecium [20] = test: Potency index, ratio of rade-zolid MIC to compound MIC for antibacterial activity against vancomycin-resistant Enterococcus faecium by CLSI protocol based broth liquid microdilution method; assay type: functional
Staphylococcus aureus [21] = test: Antibacterial activity against clinical isolates of methicillin-resistant Staphylococcus aureus assessed as complete reduction in bacterial cell growth by CLSI protocol based broth liquid microdilution method; assay type: functional; method in brief: as §1

Question: For `CC(=O)NC[C@H]1CN(c2ccc(-c3ccc(/C=N/N4CCS(=O)(=O)CC4)nc3)c(F)c2)C(=O)O1`, which MIC (Staphylococcus aureus [1]) is on record?
Answer: 0.125 µg/mL (≈ 0.255 µM)

Question: What about the MIC (Staphylococcus aureus [2]) of the same compound?
Answer: 0.125 µg/mL (≈ 0.255 µM)

Question: And the MIC (Staphylococcus aureus [3])?
Answer: 0.125 µg/mL (≈ 0.255 µM)

Question: What about the MIC (Enterococcus faecalis [4]) of the same compound?
Answer: 0.25 µg/mL (≈ 0.511 µM)

Question: And the MIC (Enterococcus faecium [5])?
Answer: 0.125 µg/mL (≈ 0.255 µM)

Question: What about the MIC (Staphylococcus aureus [6]) of the same compound?
Answer: 0.25 to 0.5 µg/mL (≈ 0.511 to 1.02 µM)

Question: And the MIC (Enterococcus faecalis [7])?
Answer: 0.25 to 0.5 µg/mL (≈ 0.511 to 1.02 µM)

Question: And the MIC (Enterococcus faecium [8])?
Answer: 0.5 µg/mL (≈ 1.02 µM)

Question: And the remaining at 0.5 h [9]?
Answer: 99.7%

Question: And the remaining at 1 h [10]?
Answer: 99.4%

Question: What about the remaining at 1.5 h [11] of the same compound?
Answer: 99.2%

Question: What about the remaining at 2 h [12] of the same compound?
Answer: 98.7%

Question: And the solubility [13]?
Answer: 68 µg/mL (≈ 139 µM)

Question: And the IC50 (HepG2)?
Answer: > 25 µM

Question: What about the half-life at 1.5 µM [14] of the same compound?
Answer: 6.82 h

Question: What about the CLint scaled at 1.5 µM [15] of the same compound?
Answer: 4.25 mL/min/kg

Question: And the remaining at 0.75 h, 1.5 µM [16]?
Answer: 93%

Question: And the inhibition at 1 h, 30 µM (MAO-A)?
Answer: 72%

Question: What about the Ratio (Staphylococcus aureus [17]) of the same compound?
Answer: 2 - 4

Question: And the Ratio (Staphylococcus aureus [18])?
Answer: 2 - 4

Question: And the Ratio (Enterococcus faecalis [19])?
Answer: 2 - 4

Question: And the Ratio (Enterococcus faecium [20])?
Answer: 2 - 4

Question: With `CC(=O)NC[C@H]1CN(c2ccc(-c3ccc(/C=N/N4CC[S+]([O-])CC4)c(O)c3)c(F)c2)C(=O)O1` as the compound, how does the MIC (Staphylococcus aureus [1]) read?
Answer: 0.25 µg/mL (≈ 0.512 µM)

Question: What about the MIC (Staphylococcus aureus [2]) of the same compound?
Answer: 0.125 µg/mL (≈ 0.256 µM)

Question: What about the MIC (Staphylococcus aureus [3]) of the same compound?
Answer: 0.25 µg/mL (≈ 0.512 µM)

Question: And the MIC (Enterococcus faecalis [4])?
Answer: 0.25 µg/mL (≈ 0.512 µM)

Question: And the MIC (Enterococcus faecium [5])?
Answer: 0.25 µg/mL (≈ 0.512 µM)

Question: And the MIC (Staphylococcus aureus [21])?
Answer: 0.5 to 1 µg/mL (≈ 1.02 to 2.05 µM)

Question: And the MIC (Staphylococcus aureus [6])?
Answer: 0.5 µg/mL (≈ 1.02 µM)

Question: What about the MIC (Enterococcus faecalis [7]) of the same compound?
Answer: 0.5 µg/mL (≈ 1.02 µM)

Question: What about the MIC (Enterococcus faecium [8]) of the same compound?
Answer: 0.5 µg/mL (≈ 1.02 µM)

Question: What about the inhibition at 1 h, 30 µM (MAO-A) of the same compound?
Answer: 88%

Question: Which MIC (Staphylococcus aureus [1]) does the source give for `CC(=O)NC[C@H]1CN(c2ccc(-c3ccc(/C=N/N4CCOCC4)nc3)c(F)c2)C(=O)O1` here?
Answer: 0.125 µg/mL (≈ 0.283 µM)

Question: And the MIC (Staphylococcus aureus [2])?
Answer: 0.125 µg/mL (≈ 0.283 µM)

Question: What about the MIC (Staphylococcus aureus [3]) of the same compound?
Answer: 0.25 µg/mL (≈ 0.566 µM)

Question: And the MIC (Enterococcus faecalis [4])?
Answer: 0.25 µg/mL (≈ 0.566 µM)

Question: And the MIC (Enterococcus faecium [5])?
Answer: 0.25 µg/mL (≈ 0.566 µM)

Question: And the MIC (Staphylococcus aureus [6])?
Answer: 0.25 to 0.5 µg/mL (≈ 0.566 to 1.13 µM)

Question: And the MIC (Enterococcus faecalis [7])?
Answer: 0.25 to 0.5 µg/mL (≈ 0.566 to 1.13 µM)

Question: What about the MIC (Enterococcus faecium [8]) of the same compound?
Answer: 1 µg/mL (≈ 2.27 µM)

Question: And the Ratio (Staphylococcus aureus [17])?
Answer: 2 - 4

Question: What about the Ratio (Staphylococcus aureus [18]) of the same compound?
Answer: 2 - 4

Question: What about the Ratio (Enterococcus faecalis [19]) of the same compound?
Answer: 2 - 4

Question: And the Ratio (Enterococcus faecium [20])?
Answer: 2 - 4

Question: For `COC(=O)N1CCN(/N=C/c2ccc(-c3ccc(N4C[C@H](CNC(C)=O)OC4=O)cc3F)cc2O)CC1`, which MIC (Staphylococcus aureus [1]) is on record?
Answer: 0.5 µg/mL (≈ 0.974 µM)

Question: And the MIC (Staphylococcus aureus [2])?
Answer: 0.5 µg/mL (≈ 0.974 µM)

Question: What about the MIC (Staphylococcus aureus [3]) of the same compound?
Answer: 0.5 µg/mL (≈ 0.974 µM)

Question: What about the MIC (Enterococcus faecalis [4]) of the same compound?
Answer: 0.5 µg/mL (≈ 0.974 µM)

Question: And the MIC (Enterococcus faecium [5])?
Answer: 0.5 µg/mL (≈ 0.974 µM)

Question: What about the MIC (Staphylococcus aureus [21]) of the same compound?
Answer: 2 µg/mL (≈ 3.89 µM)

Question: And the MIC (Staphylococcus aureus [6])?
Answer: 2 µg/mL (≈ 3.89 µM)

Question: What about the MIC (Enterococcus faecalis [7]) of the same compound?
Answer: 2 µg/mL (≈ 3.89 µM)

Question: And the MIC (Enterococcus faecium [8])?
Answer: 2 µg/mL (≈ 3.89 µM)
